# M18AAP inhibitor – PfM18AAP inhibitors, malaria aminopeptidase, primary screen, biochemical, QFRET, recombinant enzyme; AID 1822, 2009; M18 aspartyl aminopeptidase (Plasmodium falciparum 3D7); actives 1.2% (n = 290,000); inhibition, % at 7.35 µM; H-Glu-NHMec fluorogenic cleavage;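 active means inhibition above the campaign mean inhibition over all tested compounds plus 3 SD, cut at about 28% in these data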;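 further: 0% = plate median of test compound wells and 100% = 2 mM ZnCl2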
# ZTA DNA inh – counter-screen for EBNA-1 inhibitors: inhibitors of Epstein-Barr virus ZTA | inhibition, % at 11 µM | actives 0.15% (n = 320,000) | ZTA-DNA binding, fluorescence polarization | P03206; in the data active means inhibition above about 33%
# Target sequence (P03206 whole entry, looked up): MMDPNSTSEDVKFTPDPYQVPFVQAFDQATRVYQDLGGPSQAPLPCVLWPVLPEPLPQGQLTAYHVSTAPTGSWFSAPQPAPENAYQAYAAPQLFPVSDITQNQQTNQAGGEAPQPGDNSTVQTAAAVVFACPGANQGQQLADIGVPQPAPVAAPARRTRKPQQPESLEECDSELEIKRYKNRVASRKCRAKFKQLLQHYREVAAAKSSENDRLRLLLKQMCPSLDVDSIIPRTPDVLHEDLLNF
# ALR H2O2 inh – inhibitors of human ALR sulfhydryl oxidase, primary screen, biochemical, H2O2 detection, HRP-luminol luminescence, single point. FAD-linked sulfhydryl oxidase ALR (Homo sapiens), P55789. purified ALR, DTT oxidation. inhibition, % (no concentration beside the values). actives 3.8% (n = 290,000);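 active means mean replicate inhibition above about 79%, with every replicate also reaching it, limit read from the data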
# Target sequence (P55789 whole entry, looked up): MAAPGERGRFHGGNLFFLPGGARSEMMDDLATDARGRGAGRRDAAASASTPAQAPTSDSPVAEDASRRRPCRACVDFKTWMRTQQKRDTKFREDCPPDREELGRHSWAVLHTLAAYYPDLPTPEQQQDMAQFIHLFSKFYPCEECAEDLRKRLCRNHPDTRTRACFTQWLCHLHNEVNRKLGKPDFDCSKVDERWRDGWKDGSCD
# HCV NS3 hel inh – inhibitors of HCV NS3 helicase, primary screen, biochemical, Cy5 molecular beacon fluorescence; inhibition, % at 10.9 µM; NS3 helicase DNA unwinding; actives 0.56% (n = 290,000);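 active means inhibition above the mean of all tested compounds plus 3 SD, set per campaign, cut at about 35% in these data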;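 further: 0% = DMSO wells and 100% = thioflavine S control wells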
#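 Assay system – hepatitis C virus NS3 helicase domain fragment enzyme · Buffer or medium – MOPS pH 6.5, MgCl2, DTT, Tween20, BSA · Reagent – Cy5/quencher beacon DNA duplex and ATP to start · Compound – single 10.9 µM dose · Timing – 1 h at 25 °C · Technique – Cy5 beacon fluorescence read at start and 1 h · Measure – % inhibition of unwinding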
# EBNA-1 inh – EBNA-1 DNA-binding inhibitors, primary screen, biochemical, fluorescence polarization; inhibition, % at 14.8 µM; AID 1950, 2009; actives 0.34% (n = 300,000); in the data active means inhibition above about 28%
# HCV core dimer – inhibitors of HCV core protein dimerization, primary screen, biochemical, TR-FRET, high-throughput. TR-FRET GST/Flag-core106 dimerization, 1536-well. inhibition, % at 5 µM. actives 0.33% (n = 300,000);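 active means inhibition above the mean of all tested compounds plus 3 SD, set per screening campaign, cut at about 45% in these data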
#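 Material: Tagged HCV core106 pair (GST and Flag) | Amount: GST-core106 13.5 nM, Flag-core106 17 nM | Medium: KF-containing HEPES buffer, pH 7.45, DTT, CHAPS, BSA | Reagent: Eu donor and XL665 acceptor anti-tag antibodies | Schedule: 4 h at 22.5 °C | Technique: Time-resolved FRET, ex 340 nm, em 617 and 671 nm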
# Starred values were filed as active, the others as inactive; ? = inconclusive; . = no result shown. A selection: hits, their analogues and other compounds. The true share with any hit is near 5.2%.
SMILES,M18AAP inhibitor,ZTA DNA inh,ALR H2O2 inh,HCV NS3 hel inh,EBNA-1 inh,HCV core dimer
CC(C(=O)NC(=O)NC1CCCCC1)N1CCN(c2ccc(O)cc2)CC1 (stereo not given),.,-11.3,99.2*,.,.,.
COc1cccc(/C=N/NC(=O)c2cccc(N3CCCC3=O)c2)c1,2.1,3.4,-3.3,-3.9,-4.2,0.5
CCc1nnc(NC(=O)CSc2sc3c(O)cc(=O)[nH]c3c2C#N)s1,16.3,-8.7,98.4*,16.7,-8.0,-18.8
COC(=O)[C@@H](NC(=O)NCc1ccc(F)cc1)C(C)C,3.3,-0.5,-4.9,0.4,3.2,-2.9
CCCCn1c(SCC(=O)Nc2cc(C)on2)nc2ccccc2c1=O,9.8,7.7,-0.5,3.2,12.2,73.2*
Cc1noc(C)c1COC(=O)CCCc1c[nH]c2ccccc12,2.1,-14.5,17.5,15.8,-0.7,71.5*
NC(=O)CSc1n[nH]c(=O)n1CCc1ccccc1,-13.0,-2.5,.,-9.4,4.3,-10.3
COC(=O)CSc1nc2c(c(-c3ccc(C)o3)c1C#N)CCCC2,-4.5,24.0,-5.5,5.7,-3.3,8.5
Cc1cc(N=Nc2ccccc2)c(NCC(O)C(O)C(O)CO)cc1C (stereo not given),3.3,5.4,97.8*,-8.2,4.0,-28.4
Cc1nnc(NC(=O)COc2ccc3c(C)cc(=O)oc3c2)s1,4.3,-6.9,-1.7,8.8,-2.4,79.0*
O=C(Nc1ccc(N2CCOCC2)cc1)C1CC(O)CN1S(=O)(=O)c1ccc(Cl)cc1 (stereo not given),-3.7,-0.2,78.0*,-0.8,13.0,-1.9
CN1CCN(/C=N/c2sc3c(c2C#N)CCCCC3)CC1,5.0,-2.7,4.2,-16.9,4.9,-2.7
Cc1n[nH]c(C)c1S(=O)(=O)N(CC(=O)NC1CCCC1)c1ccc(C(C)C)cc1,5.4,3.5,81.0*,1.2,-6.2,0.1
COCCNc1nc(N)c([N+](=O)[O-])c(NCc2ccccc2)n1,-0.9,.,-11.6,3.9,.,.
FC(F)(F)c1nnc2ccc(NCc3ccccc3)nn12,-2.9,-4.4,-8.2,17.1,-2.5,-0.4
C[C@H]1COC(=O)[C@H](CC(=O)OC(C)(C)C)C/C=C\C[C@@H](CC(=O)N[C@@H](CO)Cc2ccccc2)C(=O)N1,.,.,4.8,.,.,.
Nc1ccc(S(=O)(=O)C(F)(F)F)cc1N,-0.6,4.6,-2.3,-0.3,6.9,-0.6
CN(C)c1ccc(/C=C/C(=O)c2cccnc2)cc1,8.3,-3.7,99.2*,-1.1,-6.4,-6.8
O=C(NC(O)C(=O)c1ccccc1)c1cccs1 (stereo not given),0.6,2.3,91.4*,2.5,-7.1,0.9
O=C(CSc1nc(=O)n2cc(Cl)ccc2n1)Nc1ccc2c(c1)OCO2,.,1.6,67.6,.,-5.1,9.8
CC[C@H](C)/C=C(C)/C=C/C1=CC2=CC(=O)[C@]3(C)OC(=O)[C@@H](C(C)=O)[C@@H]3C2=CO1,16.4,15.2,6.0,34.5,-12.2,56.4*
O=C1NCCN1C(=O)c1ccco1,2.0,0.8,-4.7,6.3,4.3,-2.6
Cc1ccc(C(=O)CSc2nc(N)cc(=O)[nH]2)cc1C,-10.7,4.7,99.1*,-9.3,9.5,14.4
CCC(Oc1ccccc1)C(=O)Nc1ccc(S(=O)(=O)Nc2cc(C)on2)cc1 (stereo not given),5.4,-1.0,2.1,-10.6,1.8,-1.3
CCN(CC)c1ccc(CN(C(=O)c2cccs2)C2CCS(=O)(=O)C2)cc1 (stereo not given),13.1,14.3,99.3*,0.8,2.6,-4.2
SMILES,M18AAP inhibitor,ZTA DNA inh,ALR H2O2 inh,HCV NS3 hel inh,EBNA-1 inh,HCV core dimer
O=C(CCc1ccccc1)NNC(=O)c1ccncc1,.,.,8.9,.,.,.
O=C(COC(=O)/C=C/c1ccc([N+](=O)[O-])cc1)NCC1CCCCC1,.,.,54.2,.,.,.
S=c1[nH]nc(-c2cccnc2)n1C1CCCCC1,26.4,0.6,?,4.4,-4.4,-2.9
Cc1ccc(NC(=O)CSc2ccc3c(c2)OCCO3)nc1,.,2.0,97.8*,.,0.9,-0.5
COc1ccc(CCN(Cc2cccs2)S(=O)(=O)c2ccc(C(=O)O)cc2)cc1OC,-1.5,0.6,93.8*,17.0,-8.4,0.5
Oc1cc(O)cc(/C=C/c2ccc(O)c(O)c2)c1,.,4.0,98.7*,.,-4.1,-22.7
NC(=O)NC1CCCc2c1[nH]c1ccc(Cl)cc21 (stereo not given),3.8,10.6,98.1*,-10.9,-4.3,3.3
C[C@H]1CN=C(N(C)C)N1CC1CCCCC1,.,-29.6,.,.,-5.1,-18.7
O=C(O)CC/C(=N\Nc1ccc([N+](=O)[O-])cc1S(=O)(=O)N1CCOCC1)c1cccs1,30.4*,5.7,.,17.2,3.0,7.5
COc1ccc(N=Cc2nc(-c3ccco3)oc2O)cc1,6.1,-4.4,91.5*,-2.4,4.1,-16.8
COc1cccc(C(=O)OCC(=O)c2ccc(Br)s2)c1OC,.,-12.7,13.0,.,.,.
Cc1ccc(/C=c2\sc3nc(-c4cccs4)nn3c2=O)o1,4.2,7.3,99.1*,34.2,-3.4,5.2
NS(=O)(=O)c1ccc(CNC(=O)c2ccc3c(=O)n4c(nc3c2)CCC4)cc1,.,9.4,0.9,.,3.9,10.9
CN(CCCNC(=O)c1cccc(N2CCCC2=O)c1)c1ccccc1,8.2,1.0,98.4*,1.1,-9.9,2.4
CCOc1ccc(CCNC(=O)CCS(=O)(=O)c2ccc(C)cc2)cc1OCC,4.8,-7.6,.,2.1,2.9,-6.9
Cc1ccccc1OCC(=O)O/N=C(\N)c1ccncc1,-7.4,4.3,4.9,1.9,-12.4,-8.3
Cc1ccc(NC(=S)NNc2ncc(C(F)(F)F)cc2Cl)c(C)c1,28.4*,-2.8,6.1,-5.1,-4.6,3.0
Cn1c(=O)c2c(SCC(=O)N3CCCC3)nc(CC(C)(C)C)nc2n(C)c1=O,-1.0,0.9,-5.4,-2.7,-9.0,1.0
O=C(/C=C/c1ccccc1)c1ccc2c(c1)OCO2,16.9,1.2,97.3*,-10.7,3.8,6.5
COc1cccc(/C=N/n2c(COc3ccccc3)n[nH]c2=S)c1OC,31.7*,5.5,-3.2,6.3,-6.9,-0.5
COc1cc(NC(=O)CN(c2ccc(C)cc2)S(=O)(=O)c2c(C)n[nH]c2C)cc(OC)c1,-2.9,8.1,3.3,-16.9,-4.5,1.7
CCOc1ccc(S(=O)(=O)NCCc2ccccn2)cc1,.,.,-3.9,.,.,.
COc1ccc(-c2cc(N)n(S(=O)(=O)c3ccc(C)cc3)n2)c(OC)c1,-3.2,-9.2,98.7*,-11.6,-2.2,2.1
COc1ccc(N2CCN(CC(O)COC(c3ccc(F)cc3)c3ccc(F)cc3)CC2)cc1 (stereo not given),0.9,.,23.5,-58.1,.,.
CCNS(=O)(=O)c1ccc(CCC(=O)N2CCN(C(=O)OCC)CC2)cc1,-4.0,-13.3,-3.8,15.1,-0.3,0.7

# Assay outcomes from PubChem BioAssay.
